According to ChEMBL document CHEMBL1140712 (J Med Chem, 2008):

Assays:
Rattus norvegicus [1] = assay: Reduction of food intake in Sprague-Dawley rat at 50 umol/kg, po after 2 hrs relative to control; format: functional
Method in brief: (§1)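 Male Sprague-Dawley rats, caged singly, kept 2 weeks on a reverse light cycle, freely fed, eight per group. Oral gavage of vehicle or compound 1 h before the dark cycle. Food intake measured 2 h postdose and compared with vehicle control.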

[2] = molecular target: 5-hydroxytryptamine receptor 2A (Homo sapiens, UniProt P28223); assay: Agonist activity at human 5HT2A receptor expressed in HEK293 cells assessed as intracellular IP3 accumulation; format: functional, cell-based
5-hydroxytryptamine receptor 2A, sequence (P28223 whole entry): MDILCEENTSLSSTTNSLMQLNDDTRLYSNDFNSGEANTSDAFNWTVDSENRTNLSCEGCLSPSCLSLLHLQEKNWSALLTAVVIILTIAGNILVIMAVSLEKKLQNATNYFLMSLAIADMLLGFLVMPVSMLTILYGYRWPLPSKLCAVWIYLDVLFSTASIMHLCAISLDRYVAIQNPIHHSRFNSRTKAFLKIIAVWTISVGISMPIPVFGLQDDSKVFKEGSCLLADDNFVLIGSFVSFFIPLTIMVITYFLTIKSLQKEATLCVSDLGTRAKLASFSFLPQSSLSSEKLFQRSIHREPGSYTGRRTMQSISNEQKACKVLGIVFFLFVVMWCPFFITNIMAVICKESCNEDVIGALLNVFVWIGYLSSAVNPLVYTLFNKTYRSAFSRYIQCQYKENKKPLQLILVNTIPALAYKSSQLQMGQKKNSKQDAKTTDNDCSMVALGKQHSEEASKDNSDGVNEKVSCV
Method in brief: (§2)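 Functional agonist assay read out as [3H]phosphoinositol turnover; potency expressed as pEC50.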

[3] = molecular target: T1, 5-hydroxytryptamine receptor 2C (Homo sapiens, UniProt P28335); assay: Agonist activity at human 5HT2C receptor expressed in HEK293 cells assessed as intracellular IP3 accumulation; format: functional, cell-based; method in brief: as §2
T1 sequence (P28335 whole entry): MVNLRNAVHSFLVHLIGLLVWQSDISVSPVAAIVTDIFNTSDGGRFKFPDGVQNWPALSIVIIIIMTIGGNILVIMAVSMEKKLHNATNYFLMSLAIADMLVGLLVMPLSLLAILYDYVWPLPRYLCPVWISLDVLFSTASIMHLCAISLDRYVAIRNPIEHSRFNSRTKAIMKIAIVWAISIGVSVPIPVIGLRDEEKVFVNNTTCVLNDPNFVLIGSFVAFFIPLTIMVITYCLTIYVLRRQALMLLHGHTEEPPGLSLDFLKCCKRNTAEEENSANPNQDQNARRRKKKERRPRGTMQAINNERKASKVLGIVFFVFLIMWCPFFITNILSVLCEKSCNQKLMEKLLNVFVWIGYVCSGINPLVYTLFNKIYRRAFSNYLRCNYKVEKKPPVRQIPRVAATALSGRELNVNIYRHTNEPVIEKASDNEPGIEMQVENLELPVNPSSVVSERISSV

Rattus norvegicus [4] = assay: Reduction of food intake in Sprague-Dawley rat at 100 umol/kg, po after 2 hrs relative to control; format: functional; method in brief: as §1
Homo sapiens = species: Homo sapiens; assay: Selectivity ratio of pEC50 for human 5HT2B to pEC50 for human 5HT2C
Rattus norvegicus [5] = assay: Reduction of food intake in Sprague-Dawley rat at 25 umol/kg, po after 2 hrs relative to control; format: functional; method in brief: as §1
[6] = molecular target: Serotonin 2 receptors; 5-HT2a & 5-HT2c (Homo sapiens) (UniProt P28223+P28335); assay: Selectivity ratio of pEC50 for human 5HT2A to pEC50 for human 5HT2C
Serotonin 2 receptors; 5-HT2a & 5-HT2c (Homo sapiens), sequence (P28223 whole entry, looked up, one chain of several): as the sequence (P28223 whole entry) above

[7] = molecular target: 5-hydroxytryptamine receptor 2B (Homo sapiens, UniProt P41595); assay: Agonist activity at human 5HT2B receptor expressed in HEK293 cells assessed as intracellular IP3 accumulation; format: functional, cell-based; method in brief: as §2
5-hydroxytryptamine receptor 2B, sequence (P41595 whole entry): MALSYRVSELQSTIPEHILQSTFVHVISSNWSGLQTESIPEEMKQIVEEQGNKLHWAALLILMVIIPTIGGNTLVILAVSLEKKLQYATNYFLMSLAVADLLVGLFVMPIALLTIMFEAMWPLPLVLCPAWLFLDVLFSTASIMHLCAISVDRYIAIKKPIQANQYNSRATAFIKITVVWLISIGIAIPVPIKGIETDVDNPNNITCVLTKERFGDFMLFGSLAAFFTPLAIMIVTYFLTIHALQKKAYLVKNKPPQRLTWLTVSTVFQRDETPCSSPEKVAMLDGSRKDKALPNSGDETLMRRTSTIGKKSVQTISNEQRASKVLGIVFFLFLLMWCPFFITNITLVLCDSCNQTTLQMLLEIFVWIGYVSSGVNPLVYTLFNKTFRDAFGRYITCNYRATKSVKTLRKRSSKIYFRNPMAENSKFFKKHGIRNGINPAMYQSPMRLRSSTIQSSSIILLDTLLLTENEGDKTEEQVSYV

Rattus norvegicus [8] = assay: Reduction of food intake in Sprague-Dawley rat at 12.5 umol/kg, po after 2 hrs relative to control; format: functional; method in brief: as §1

Compound	inhibition in vivo at 50 µmol/kg (Rattus norvegicus [1]) [%]	EC50 [2] [nM]	EC50 [3] [nM]	inhibition in vivo at 100 µmol/kg (Rattus norvegicus [4]) [%]	Selectivity ratio (Homo sapiens)	inhibition in vivo at 25 µmol/kg (Rattus norvegicus [5]) [%]	Selectivity ratio [6]	EC50 [7] [nM]	inhibition in vivo at 12.5 µmol/kg (Rattus norvegicus [8]) [%]
CC1CNCCc2cc(F)c(Cl)cc21 (racemic)	41	63.1	6.31	58	1.7	30	1	316	
COc1cc2c(cc1Cl)C(C)CNCC2 (single isomer, unassigned; form 1) [listing 1 of 2 here]					1.7		1.4		
C[C@H](N)Cn1ccc2cc(F)c(Cl)cc21		50.1	3.98		-0.4		1.1	1.58	
COc1cc2c(cc1Cl)CCNCC2C (racemic)		100	50.1		0.6		0.3	200	
C[C@H]1CNCCc2ccc(Cl)c(Cl)c21		2510	316					> 10000	
CC1CNCCc2c(Cl)cccc21 (racemic)		> 10000	794					> 10000	
CC1CNCCc2ccc(C(F)(F)F)cc21 (racemic)			6.31		2.1		1.2	794	
C[C@H](N)Cc1cccc(C(F)(F)F)c1 [NORDEXFENFLURAMINE]		200	25.1		-0.2		0.9	15.8	
CC1CNCCc2ccc(Cl)cc21 (racemic)	62			81		52			
C[C@@H]1CNCCc2ccc(C(F)(F)F)cc21	45	100	10		1.9	18	1	794	16
CC1CNCCc2ccc(F)cc21 (racemic)			398					> 10000	
C[C@H]1CNCCc2cc(Cl)c(Cl)cc21	40	10	3.98	66	1	16	0.4	39.8	
CC1CNCCc2ccc(Br)cc21 (racemic)		501	10		2.3		1.7	2000	
COc1ccc2c(c1)CCNCC2C (racemic)		> 10000	1260					> 10000	
CC1CNCCc2ccc(Cl)c(F)c21 (racemic)		794	20		2.1		1.6	2510	
CC1CNCCc2ccccc21 (racemic)			316					3980	
C[C@@H]1CNCCc2ccc(Cl)c(Cl)c21	41	126	3.16	69	2.6	19	1.6	1260	
c1ccc2c(c1)CCNCC2		> 10000	3160					> 10000	

Compound	inhibition in vivo at 50 µmol/kg (Rattus norvegicus [1]) [%]	EC50 [2] [nM]	EC50 [3] [nM]	inhibition in vivo at 100 µmol/kg (Rattus norvegicus [4]) [%]	Selectivity ratio (Homo sapiens)	inhibition in vivo at 25 µmol/kg (Rattus norvegicus [5]) [%]	Selectivity ratio [6]	EC50 [7] [nM]	inhibition in vivo at 12.5 µmol/kg (Rattus norvegicus [8]) [%]
C[C@@H]1CNCCc2ccc(Cl)c(F)c21		1000	3.98		> 3.4		2.4	> 10000	
COc1cc2c(cc1Cl)C(C)CNCC2 (racemic) [listing 1 of 2 here]					0.9		0.9		
COc1cc2c(cc1Cl)C(C)CNCC2 (single isomer, unassigned; form 2) [listing 1 of 2 here]					0.8		0.7		
CC1CNCCc2cc(Cl)ccc21 (racemic)		158	25.1		1.3		0.8	501	
COc1ccc2c(c1)C(C)CNCC2 (racemic)		251	200					5010	
CC1CNCCc2ccc(Cl)c(Cl)c21 (racemic)		200	7.94		2.3		1.4	1580	
COc1cc2c(cc1Cl)C(C)CNCC2 (single isomer, unassigned; form 1) [listing 2 of 2 here]	36	200	7.94	43		32		398	
CC[C@H]1CNCCc2ccc(Cl)cc21		251	39.8		0.8		0.8	251	
COc1cc2c(cc1Cl)C(C)CNCC2 (racemic) [listing 2 of 2 here]	52	63.1	7.94	71		38		63.1	
CC1CNCCc2cccc(Cl)c21 (racemic)		> 10000	794					> 10000	
CC1CNCCc2c(Cl)cc(Cl)cc21 (centres undefined)		126			1.6		0.8	794	
C[C@@H]1CNCCc2cc(Cl)c(Cl)cc21	58	100	7.94	74	1.5	54	1.1	251	
COc1cc2c(cc1Cl)C(C)CNCC2 (single isomer, unassigned; form 2) [listing 2 of 2 here]	66	31.6	6.31	77		60		39.8	
CC[C@@H]1CNCCc2ccc(Cl)cc21		316	20		1.5		1.2	631	
CC1(C)CNCCc2ccc(Cl)cc21		1580	200					> 10000	
Clc1ccc2c(c1)CCNCC2	68	100	12.6	85	1.9	63	0.9		
CC1CNCCc2cc(Cl)c(Cl)cc21 (racemic)	44	20		60	1.1	33	0.7	50.1	
